Activity calls are given as the source filed them. The rule behind the calls is not given here.
Tests used:
Assay type in all cases: functional
NSCLC = assay: Cytotoxicity against human NSCLC cells after 48 hrs by coulter counting; conditions: for CC50: read-out: LC50 (the source's name)
Outline: (§1)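 NCI 60-cell-line panel covering nine tumour subpanels, tested over a 5-log dose range. Compounds were dissolved in DMSO and diluted in phosphate-buffered saline to a final DMSO below 1%. Wells held 6 × 10⁴ cells/ml and were run in duplicate. Controls contained PBS and DMSO at matching dilutions. Incubation was at 37 °C in humidified 5% CO₂. GI₅₀, TGI and LC₅₀ were reported.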

SNB-75 = assay: Growth inhibition of human SNB75 cells at 10 uM after 48 hrs by coulter counting; conditions: SNB-75, 48 h, read-out: GI
Outline: (§2)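 Single-dose primary screen across the full NCI 60-cell-line panel. Stocks were made in DMSO and diluted in PBS to a final DMSO below 1%. Cultures at 6 × 10⁴ cells/ml were run in duplicate wells alongside PBS/DMSO vehicle controls at 37 °C in humidified 5% CO₂. Data were expressed as percent growth of treated cells.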

NCI-H23 = assay: Growth inhibition of human NCI-H23 cells at 10 uM after 48 hrs by coulter counting; conditions: NCI-H23, 48 h, read-out: GI; outline: as §2
K562 = assay: Growth inhibition of human K562 cells at 10 uM after 48 hrs by coulter counting; outline: as §2
[1] = Cytotoxicity against human CNS cancer cells after 48 hrs by coulter counting; conditions: Cancer cell lines; outline: as §1
HCT-116 = assay: Growth inhibition of human HCT116 cells at 10 uM after 48 hrs by coulter counting; outline: as §2
[2] = Cytotoxicity against human renal cancer cells after 48 hrs by coulter counting; conditions: Cancer cell lines; outline: as §1
UACC-62 = assay: Growth inhibition of human UACC62 cells at 10 uM after 48 hrs by coulter counting; conditions: UACC-62, 48 h, read-out: GI
Outline: (§3)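 Single-dose screen in the NCI 60 human tumor cell line panel (nine subpanels). Compounds dissolved in DMSO and diluted in phosphate buffered saline, keeping final DMSO below 1%. Added in duplicate wells to cells at 6 × 10⁴ cells/ml. Controls held PBS and DMSO at matching dilutions. Incubated at 37 °C, humidified, 5% CO₂. Reported as percent growth of treated cells.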

ACHN = assay: Growth inhibition of human ACHN cells at 10 uM after 48 hrs by coulter counting; conditions: read-out: GI; outline: as §2
[3] = Growth inhibition of human NCI-322M cells at 10 uM after 48 hrs by coulter counting; conditions: read-out: GI; outline: as §2
HOP-62 = assay: Growth inhibition of human HOP62 cells at 10 uM after 48 hrs by coulter counting; outline: as §2
SF-268 = assay: Growth inhibition of human SF268 cells at 10 uM after 48 hrs by coulter counting; conditions: SF-268, 48 h, read-out: GI; outline: as §2
T47D = assay: Growth inhibition of human T47D cells at 10 uM after 48 hrs by coulter counting; conditions: read-out: GI; outline: as §3
A498 = assay: Growth inhibition of human A498 cells at 10 uM after 48 hrs by coulter counting; conditions: A498, 48 h, read-out: GI; outline: as §2
[4] = Cytotoxicity against human ovarian cancer cells after 48 hrs by coulter counting; conditions: Cancer cell lines; for CC50: read-out: LC50 (the source's name); outline: as §1
[5] = Cytotoxicity against human melanoma cells after 48 hrs by coulter counting; conditions: Melanoma cell; for CC50: read-out: LC50 (the source's name); outline: as §1
SNB-19 = assay: Growth inhibition of human SNB19 cells at 10 uM after 48 hrs by coulter counting; conditions: SNB-19, 48 h, read-out: GI; outline: as §2
NCI-H226 = assay: Growth inhibition of human NCI-H226 cells at 10 uM after 48 hrs by coulter counting; conditions: NCI-H226, 48 h, read-out: GI; outline: as §2
CCRF-CEM = assay: Growth inhibition of human CCRF-CEM cells at 10 uM after 48 hrs by coulter counting; conditions: read-out: GI; outline: as §2
DU-145 = assay: Growth inhibition of human DU145 cells at 10 uM after 48 hrs by coulter counting; outline: as §2
SF-295 = assay: Growth inhibition of human SF295 cells at 10 uM after 48 hrs by coulter counting; conditions: SF-295, 48 h, read-out: GI; outline: as §2
786-0 = assay: Growth inhibition of human 786-0 cells at 10 uM after 48 hrs by coulter counting; conditions: 786-0, 48 h, read-out: GI; outline: as §2
UO-31 = assay: Growth inhibition of human UO31 cells at 10 uM after 48 hrs by coulter counting; outline: as §3
HCT-15 = assay: Growth inhibition of human HCT15 cells at 10 uM after 48 hrs by coulter counting; outline: as §2
LOX IMVI = assay: Growth inhibition of human LOXIMVI cells at 10 uM after 48 hrs by coulter counting; outline: as §2
[6] = Cytotoxicity against human breast cancer cells after 48 hrs by coulter counting; conditions: Cancer cell lines; for CC50: read-out: LC50 (the source's name); outline: as §1
BT-549 = assay: Growth inhibition of human BT549 cells at 10 uM after 48 hrs by coulter counting; conditions: BT-549, 48 h, read-out: GI; outline: as §2
[7] = Cytotoxicity against human colon cancer cells after 48 hrs by coulter counting; conditions: Cancer cell lines; outline: as §1
NCI-H522 = assay: Growth inhibition of human NCI-H522 cells at 10 uM after 48 hrs by coulter counting; conditions: NCI-H522, 48 h, read-out: GI; outline: as §2
A549 = assay: Growth inhibition of human A549 cells at 10 uM after 48 hrs by coulter counting; conditions: A549, 48 h, read-out: GI; outline: as §2
OVCAR-8 = assay: Growth inhibition of human OVCAR8 cells at 10 uM after 48 hrs by coulter counting; outline: as §2
SK-MEL-28 = assay: Growth inhibition of human SK-MEL-28 cells at 10 uM after 48 hrs by coulter counting; conditions: SK-MEL-28, 48 h, read-out: GI; outline: as §2
HL-60(TB) = assay: Growth inhibition of human HL-60(TB) cells at 10 uM after 48 hrs by coulter counting; conditions: HL-60, 48 h, read-out: GI
Outline: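 Test compound was dissolved in DMSO and diluted in phosphate-buffered saline to a final DMSO level below 1%. Dilutions were plated in duplicate with cell culture at 6 × 10⁴ cells/ml. Vehicle controls held PBS and DMSO at matching dilutions. Incubation was at 37 °C, humidified, under 5% CO₂. Data were reported as percent growth of treated cells.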

KM12 = assay: Growth inhibition of human KM12 cells at 10 uM after 48 hrs by coulter counting; outline: as §2
SK-MEL-2 = assay: Growth inhibition of human SK-MEL-2 cells at 10 uM after 48 hrs by coulter counting; conditions: SK-MEL-2, 48 h, read-out: GI; outline: as §2
M14 = assay: Growth inhibition of human M14 cells at 10 uM after 48 hrs by coulter counting; conditions: M14, 48 h, read-out: GI; outline: as §2

SMILES: CCN1CC2=C(N=C3SC=CN3C2c2ccc(OC)cc2)/C(=C/c2ccc(OC)cc2)C1 (stereo not given)
- GI50 (NSCLC): 2.5 µM
- TGI (NSCLC): 18.3 µM
- CC50 (NSCLC): 64.9 µM
- inhibition of growth at 10 µM (SNB-75): 22.3%
- inhibition of growth at 10 µM (NCI-H23): 54.8%
- growth inhibition (GI) (K562): Active
- GI50 [1]: 4.7 µM
- LC50 [1]: 68.2 µM
- TGI [1]: 9.4 µM
- growth inhibition (GI) (HCT-116): Active
- GI50 [2]: 2.3 µM
- LC50 (concentration giving 50% net cell kill) [2]: 24.9 µM
- TGI [2]: 6 µM
- inhibition of growth at 10 µM (UACC-62): 49.3%
- inhibition of growth at 10 µM (ACHN): 83%
- inhibition of growth at 10 µM [3]: 29%
- growth inhibition (GI) (HOP-62): Active
- inhibition of growth at 10 µM (SF-268): 85.5%
- inhibition of growth at 10 µM (T47D): 24.4%
- inhibition of growth at 10 µM (A498): 11.1%
- GI50 [4]: 2.8 µM
- TGI [4]: 22.5 µM
- CC50 [4]: 74.7 µM
- GI50 [5]: 3.5 µM
- TGI [5]: 10.9 µM
- CC50 [5]: 55 µM
- inhibition of growth at 10 µM (SNB-19): 68.3%
- inhibition of growth at 10 µM (NCI-H226): 88%
- inhibition of growth at 10 µM (CCRF-CEM): 97.3%
- growth inhibition (GI) (DU-145): Active
- inhibition of growth at 10 µM (SF-295): 71.8%
- inhibition of growth at 10 µM (786-0): 53.2%
- growth inhibition (GI) (UO-31): Active
- growth inhibition (GI) (HCT-15): Active
- growth inhibition (GI) (LOX IMVI): Active
- GI50 [6]: 2.5 µM
- TGI [6]: 8 µM
- CC50 [6]: 73.4 µM
- inhibition of growth at 10 µM (BT-549): 55.2%
- GI50 [7]: 1.7 µM
- LC50 (concentration giving 50% net cell kill) [7]: 6.7 µM
- TGI [7]: 3.4 µM
- inhibition of growth at 10 µM (NCI-H522): 52.3%
- inhibition of growth at 10 µM (A549): 66.3%
- growth inhibition (GI) (OVCAR-8): Active
- inhibition of growth at 10 µM (SK-MEL-28): 10.9%
- inhibition of growth at 10 µM (HL-60(TB)): 84%
- growth inhibition (GI) (KM12): Active
- inhibition of growth at 10 µM (SK-MEL-2): > 10%
- inhibition of growth at 10 µM (M14): 97.5%

SMILES: CCN1CC2=C(N=C3SC=CN3C2c2ccc(OC)c(OC)c2)/C(=C/c2ccc(OC)c(OC)c2)C1 (stereo not given)
- GI50 (NSCLC): 3.2 µM
- TGI (NSCLC): 40.1 µM
- CC50 (NSCLC): 76.5 µM
- inhibition of growth at 10 µM (SNB-75): 71.4%
- inhibition of growth at 10 µM (NCI-H23): 43.9%
- inhibition of growth at 10 µM (K562; K562, 48 h, read-out: GI): 95.2%
- GI50 [1]: 3.3 µM
- LC50 [1]: 82.8 µM
- TGI [1]: 26.7 µM
- growth inhibition (GI) (HCT-116): Active
- GI50 [2]: 3.1 µM
- LC50 (concentration giving 50% net cell kill) [2]: 52.8 µM
- TGI [2]: 9.8 µM
- inhibition of growth at 10 µM (UACC-62): 62.4%
- inhibition of growth at 10 µM (ACHN): 79.5%
- inhibition of growth at 10 µM [3]: 19.1%
- inhibition of growth at 10 µM (HOP-62; HOP-62, 48 h, read-out: GI): 84.7%
- inhibition of growth at 10 µM (SF-268): 76%
- inhibition of growth at 10 µM (T47D): > 10%
- inhibition of growth at 10 µM (A498): 18.4%
- GI50 [4]: 3.2 µM
- TGI [4]: 48.9 µM
- CC50 [4]: 90.5 µM
- GI50 [5]: 3.4 µM
- TGI [5]: 10.1 µM
- CC50 [5]: 44.6 µM
- inhibition of growth at 10 µM (SNB-19): 52.9%
- inhibition of growth at 10 µM (NCI-H226): 53.2%
- inhibition of growth at 10 µM (CCRF-CEM): 94%
- growth inhibition (GI) (DU-145): Active
- inhibition of growth at 10 µM (SF-295): 82.2%
- inhibition of growth at 10 µM (786-0): > 10%
- inhibition of growth at 10 µM (UO-31; UO-31, 48 h, read-out: GI): 40.7%
- inhibition of growth at 10 µM (HCT-15; HCT-15, 48 h, read-out: GI): 75.8%
- growth inhibition (GI) (LOX IMVI): Active
- GI50 [6]: 19.3 µM
- TGI [6]: 43.9 µM
- CC50 [6]: 74.7 µM
- inhibition of growth at 10 µM (BT-549): > 10%
- GI50 [7]: 2 µM
- LC50 (concentration giving 50% net cell kill) [7]: 29.3 µM
- TGI [7]: 4.3 µM
- inhibition of growth at 10 µM (NCI-H522): 46.1%
- inhibition of growth at 10 µM (A549): 61.1%
- inhibition of growth at 10 µM (OVCAR-8; OVCAR-8, 48 h, read-out: GI): 95.9%
- inhibition of growth at 10 µM (SK-MEL-28): 61.3%
- inhibition of growth at 10 µM (HL-60(TB)): 48.3%
- growth inhibition (GI) (KM12): Active
- inhibition of growth at 10 µM (SK-MEL-2): 11.5%
- inhibition of growth at 10 µM (M14): 94.3%
